Test results taken from ChEMBL document CHEMBL1145325, “p38 MAP kinase inhibitors. Part 3: SAR on 3,4-dihydropyrimido[4,5-d]pyrimidin-2-ones and 3,4-dihydropyrido[4,3-d]pyrimidin-2-ones” (Bioorg Med Chem Lett, 2006).

Columns and labels:
[1] = molecular target: Mitogen-activated protein kinase 14 (Homo sapiens, UniProt Q16539); experiment: Inhibition of p38alpha
THP-1 [2] = experiment: Inhibition of LPS-stimulated TNFalpha release in human THP1 cells; format: functional, cell-based
Outline: (§1)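 THP-1 cells at 2.5 · 10⁶/mL suspended in a PBS-based medium. Compound added in DMSO, then LPS. Incubated 4 h at 37 °C under CO₂. TNF-α in the supernatant measured by sandwich ELISA, with anti-human TNF-α as the capture antibody.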

[3] = molecular target: Voltage-gated L-type calcium channel (Homo sapiens, UniProt Q13936+Q13698+Q01668+O60840); experiment: Binding affinity to DLZ binding site of calcium channel; format: protein assay
Homo sapiens [4] = species: Homo sapiens; experiment: Inhibition of LPS-stimulated TNFalpha release in human whole blood upto 15 uM; format: functional, organism-based
Homo sapiens [5] = species: Homo sapiens; experiment: Inhibition of LPS-stimulated TNFalpha release in human whole blood; format: functional, organism-based
[6] = molecular target: Voltage-gated inwardly rectifying potassium channel KCNH2 (Homo sapiens, UniProt Q12809); experiment: Binding affinity to iKr potassium channel
[7] = Oral bioavailability in rat; format: ADME, organism-based; details: in vivo
[8] = Half life in rat; format: ADME, organism-based; details: in vivo
THP-1 [9] = experiment: Inhibition of LPS-stimulated TNFalpha release in human THP1 cells upto 15 uM; format: functional, cell-based; outline: as §1

Chain of Mitogen-activated protein kinase 14 (Q16539 whole entry): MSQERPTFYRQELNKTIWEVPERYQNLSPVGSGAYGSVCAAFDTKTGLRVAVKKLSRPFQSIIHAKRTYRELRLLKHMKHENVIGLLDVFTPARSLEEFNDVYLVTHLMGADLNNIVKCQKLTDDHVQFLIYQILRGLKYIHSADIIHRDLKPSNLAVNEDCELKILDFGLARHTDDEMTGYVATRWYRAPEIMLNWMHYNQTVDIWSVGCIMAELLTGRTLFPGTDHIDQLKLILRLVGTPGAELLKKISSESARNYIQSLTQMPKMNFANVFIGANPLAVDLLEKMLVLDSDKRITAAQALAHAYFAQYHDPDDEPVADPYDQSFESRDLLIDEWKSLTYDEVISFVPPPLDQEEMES
Chain of Voltage-gated inwardly rectifying potassium channel KCNH2 (Q12809 whole entry): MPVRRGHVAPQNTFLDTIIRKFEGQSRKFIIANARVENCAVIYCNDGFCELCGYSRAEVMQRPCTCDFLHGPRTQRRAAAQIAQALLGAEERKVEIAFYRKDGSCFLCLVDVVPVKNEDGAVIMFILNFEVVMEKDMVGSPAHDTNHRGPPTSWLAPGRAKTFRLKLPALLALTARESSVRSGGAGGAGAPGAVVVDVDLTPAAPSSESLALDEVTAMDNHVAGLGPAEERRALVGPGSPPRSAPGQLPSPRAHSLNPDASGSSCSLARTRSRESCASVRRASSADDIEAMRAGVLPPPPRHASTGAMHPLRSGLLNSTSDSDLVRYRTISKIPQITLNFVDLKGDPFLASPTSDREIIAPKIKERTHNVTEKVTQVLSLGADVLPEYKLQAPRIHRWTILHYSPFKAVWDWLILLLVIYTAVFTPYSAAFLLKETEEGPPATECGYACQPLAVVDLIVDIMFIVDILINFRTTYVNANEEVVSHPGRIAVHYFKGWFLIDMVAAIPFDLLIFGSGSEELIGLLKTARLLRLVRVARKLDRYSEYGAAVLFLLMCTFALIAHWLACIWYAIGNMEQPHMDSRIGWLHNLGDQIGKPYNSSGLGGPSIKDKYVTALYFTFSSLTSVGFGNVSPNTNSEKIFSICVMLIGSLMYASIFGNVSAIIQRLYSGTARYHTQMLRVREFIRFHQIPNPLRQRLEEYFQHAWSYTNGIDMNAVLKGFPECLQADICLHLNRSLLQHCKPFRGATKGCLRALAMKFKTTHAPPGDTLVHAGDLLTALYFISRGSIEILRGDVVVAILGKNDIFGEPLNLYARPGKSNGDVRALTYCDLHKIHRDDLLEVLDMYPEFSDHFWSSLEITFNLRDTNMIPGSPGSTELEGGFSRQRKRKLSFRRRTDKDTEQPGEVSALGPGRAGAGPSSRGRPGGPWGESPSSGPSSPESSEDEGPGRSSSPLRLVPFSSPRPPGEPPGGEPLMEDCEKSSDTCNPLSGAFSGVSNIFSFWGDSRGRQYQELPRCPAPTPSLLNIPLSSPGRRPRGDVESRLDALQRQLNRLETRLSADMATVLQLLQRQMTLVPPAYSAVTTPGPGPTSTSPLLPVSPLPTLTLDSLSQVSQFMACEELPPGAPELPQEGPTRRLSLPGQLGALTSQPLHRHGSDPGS

SMILES | IC50 [1] | IC50 (THP-1 [2]) | Activity [3] | IC50 (Homo sapiens [4]) | IC50 (Homo sapiens [5]) | Activity [6] | bioavailability [7] | half-life [8] | IC50 (THP-1 [9])
O=C1NCc2c(-c3ccccc3Cl)nc(N3CCOCC3)nc2N1c1c(Cl)cccc1Cl | 2 nM | 500 nM | 6 µM | Not Active | – | – | – | – | –
CSc1nc(-c2ccccc2Cl)c2c(n1)N(c1c(Cl)cccc1Cl)C(=O)NC2 | 10 nM | 700 nM | 6 µM | Not Active | – | – | – | – | –
CC1(C)CC(Nc2nc(-c3ccccc3Cl)c3c(n2)N(c2c(Cl)cccc2Cl)C(=O)NC3)CC(C)(C)N1 | 0.7 nM | 2.6 nM | 1.2 µM | – | 38 nM | 4.5 µM | – | – | –
CC(C)(C)CNc1nc(-c2ccccc2Cl)c2c(n1)N(c1c(Cl)cccc1Cl)C(=O)NC2 | 0.8 nM | 21 nM | > 30 µM | – | 1000 nM | 10 µM | – | – | –
CC(C)N1CCC(c2cc3c(c(-c4ccccc4Cl)n2)CNC(=O)N3c2c(Cl)cccc2Cl)CC1 | – | – | – | – | – | – | 18% | 2.1 h | –
CN(C)CCOc1nc(-c2ccccc2Cl)c2c(n1)N(c1c(Cl)cccc1Cl)C(=O)NC2 | 4.2 nM | 21 nM | 8.8 µM | – | 250 nM | 10 µM | – | – | –
Nc1nc(-c2ccccc2Cl)c2c(n1)N(c1c(Cl)cccc1Cl)C(=O)NC2 | 5.3 nM | 81 nM | 9.2 µM | – | 2000 nM | – | 100% | 1.1 h | –
CC(C)Nc1nc(-c2ccccc2Cl)c2c(n1)N(c1c(Cl)cccc1Cl)C(=O)NC2 | 1.1 nM | 38 nM | 10 µM | Not Active | – | 4.5 µM | – | – | –
O=C1NCc2c(-c3ccccc3Cl)nc(NC3CN4CCC3CC4)nc2N1c1c(Cl)cccc1Cl (stereo not drawn) | 1.2 nM | 34 nM | 1.3 µM | – | 360 nM | 5.8 µM | – | – | –
Nc1cc(-c2ccccc2Cl)c2c(c1)N(c1c(Cl)cccc1Cl)C(=O)NC2 | 6 nM | – | – | – | – | – | – | – | –
COCCNc1nc(-c2ccc(Cl)cc2Cl)c2c(n1)N(c1c(Cl)cccc1Cl)C(=O)NC2 | 2 nM | 97 nM | > 10 µM | – | 270 nM | 3 µM | – | – | –
CN(C)c1nc(-c2ccccc2Cl)c2c(n1)N(c1c(Cl)cccc1Cl)C(=O)NC2 | 3 nM | – | > 10 µM | Not Active | – | 6 µM | – | – | Not Active
O=C1NCc2c(-c3ccccc3Cl)nc(O)nc2N1c1c(Cl)cccc1Cl | 4 nM | 170 nM | 7 µM | Not Active | – | 4.6 µM | – | – | –
CN1C2CCC1CC(Nc1nc(-c3ccccc3Cl)c3c(n1)N(c1c(Cl)cccc1Cl)C(=O)NC3)C2 (stereo not drawn) | 0.5 nM | 2.6 nM | 2.2 µM | – | 17 nM | 8.9 µM | – | – | –
CS(=O)(=O)c1nc(-c2ccccc2Cl)c2c(n1)N(c1c(Cl)cccc1Cl)C(=O)NC2 | 4.2 nM | 500 nM | > 10 µM | Not Active | – | 9 µM | – | – | –
CC(C)N1CCC(c2cc(-c3ccc(F)cc3F)c3c(c2)N(c2c(Cl)cccc2Cl)C(=O)NC3)CC1 | 0.2 nM | – | – | – | 20 nM | – | – | – | –
O=C1NCc2c(-c3ccc(F)cc3F)cc(C3CCNCC3)cc2N1c1c(Cl)cccc1Cl | – | – | – | – | 10 nM | – | – | – | –
CC(C)N1CCC(Nc2nc(-c3ccccc3Cl)c3c(n2)N(c2c(Cl)cccc2Cl)C(=O)NC3)CC1 | 0.6 nM | 1 nM | 3.3 µM | – | 15 nM | 6.4 µM | 24% | 2 h | –
CN(C)CCN1CCN(c2nc(-c3ccccc3Cl)c3c(n2)N(c2c(Cl)cccc2Cl)C(=O)NC3)CC1 | 0.5 nM | 2.3 nM | 1.7 µM | – | 100 nM | 3.8 µM | – | – | –
CNc1nc(-c2ccccc2Cl)c2c(n1)N(c1c(Cl)cccc1Cl)C(=O)NC2 | 2 nM | 22 nM | 10 µM | – | 850 nM | 6.4 µM | – | – | –
C[C@@H]1CN(c2nc(-c3ccc(Cl)cc3Cl)c3c(n2)N(c2c(Cl)cccc2Cl)C(=O)NC3)C[C@H](C)O1 | 2 nM | 500 nM | 6 µM | Not Active | – | 5 µM | – | – | –
CN(C)CCN1CCN(c2nc(-c3ccc(Cl)cc3Cl)c3c(n2)N(c2c(Cl)cccc2Cl)C(=O)NC3)CC1 | 1 nM | 22 nM | 0.22 µM | – | 42 nM | – | 3% | – | –
CN(C)CCNc1nc(-c2ccc(Cl)cc2Cl)c2c(n1)N(c1c(Cl)cccc1Cl)C(=O)NC2 | 5.6 nM | 20 nM | 1 µM | – | 32 nM | 0.5 µM | – | – | –
CC(C)N1CCN(c2nc(-c3ccc(Cl)cc3Cl)c3c(n2)N(c2c(Cl)cccc2Cl)C(=O)NC3)CC1 | 20 nM | 330 nM | 0.7 µM | – | 1940 nM | 0.2 µM | – | – | –
O=C1NCc2c(-c3ccccc3Cl)nc(NN3CCOCC3)nc2N1c1c(Cl)cccc1Cl | 4 nM | 99 nM | 7 µM | – | 1000 nM | 6.9 µM | – | – | –
O=C1NCc2c(-c3ccccc3Cl)nc(N3CCc4[nH]ncc4C3)nc2N1c1c(Cl)cccc1Cl | 1.9 nM | 28 nM | > 30 µM | – | 500 nM | 10 µM | – | – | –
O=C1NCc2c(-c3ccccc3Cl)cc(O)cc2N1c1c(Cl)cccc1Cl | 2 nM | – | – | – | – | – | – | – | –
